Measured values: ChEMBL document CHEMBL1629423, “Second generation analogs of rigid 6,7-spiro scaffolds targeting the bacterial ribosome” (Bioorg Med Chem Lett, 2010)

Legend:
Ribosome = experiment: Binding affinity to ribosome in reticulocyte lysate assessed as inhibition of transcription-translational activity by luciferase assay; type: subcellular
Method in brief: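 Eukaryotic counter-screen by coupled transcription/translation (TNT quick) in reticulocyte lysate. IC50 is the mean of three replicate experiments per compound (±15%), in μM.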

Nucleic Acid = experiment: Binding affinity to RNA by RNA fluorescence assay; type: nucleic-acid assay
Method in brief: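 Decoding-site model RNA oligonucleotide carrying 2-aminopurine at the flexible adenine A1492. Binding is read as the rise in 2AP fluorescence emission. EC50 is the mean of three replicate experiments per compound (±10%), in μM.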

Bacterial 70S ribosome = experiment: Binding affinity to Escherichia coli ribosome assessed as inhibition of transcription-translational activity by luciferase assay; type: subcellular
Method in brief: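 Coupled in vitro transcription–translation run in E. coli extract. IC50 values are given in μM and averaged over three replicate experiments per compound (±15%).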

| SMILES | IC50 (Ribosome) | EC50 (Nucleic Acid) | IC50 (Bacterial 70S ribosome) |
| --- | --- | --- | --- |
| N[C@@H]1C[C@H](N)[C@@]2(C[C@H](O)[C@H](O)CO2)[C@H](O)[C@H]1O | > 1000 µM | 6.5 µM | 11.3 µM |
| N[C@@H]1C[C@H](N)[C@@]2(CC[C@@H](O)[C@@H](O)CO2)[C@H](O)[C@H]1O | 160 µM | 141 µM | 168 µM |
| N[C@@H]1C[C@H](N)[C@@]2(CC[C@H](O)[C@H](O)CO2)[C@H](O)[C@H]1O | 130 µM | 74 µM | 118 µM |
| N[C@@H]1C[C@H](N)[C@@]2(CCC=CCO2)[C@H](O)[C@H]1O | > 1000 µM | 8.4 µM | > 1000 µM |
| C=CCC(C)(C)CN[C@@H]1C[C@H](N)[C@@]2(CCC=CCO2)[C@H](O)[C@H]1O | > 1000 µM | 63 µM | 429 µM |
| NCC[C@H](O)C(=O)N[C@@H]1C[C@H](N)[C@@]2(CC[C@H](O)[C@H](O)CO2)[C@H](O)[C@H]1O | > 1000 µM | 6.9 µM | 186 µM |
| NCCCC[C@H](N)C(=O)N[C@@H]1C[C@H](N)[C@@]2(CC[C@H](O)[C@H](O)CO2)[C@H](O)[C@H]1O | > 1000 µM | 12 µM | 98 µM |
| NC[C@@H]1O[C@H](O[C@H]2[C@@H](O)[C@H](O[C@@H]3[C@@H](O)[C@H](N)C[C@H](N)[C@H]3O[C@H]3O[C@H](CN)[C@@H](O)[C@H](O)[C@H]3N)O[C@@H]2CO)[C@H](N)[C@@H](O)[C@@H]1O [FRAMYCETIN] | 252 µM | 0.007 µM | 0.032 µM |
| NC[C@H]1O[C@H](O[C@H]2[C@H](O)[C@@H](O)[C@H](N)C[C@@H]2N)[C@H](N)[C@@H](O)[C@@H]1O [NEAMINE] | 120 µM | 9.5 µM | 5 µM |
